Assay results from ChEMBL document CHEMBL3102808, “Synthesis, in vitro antimalarial activity and cytotoxicity of novel 4-aminoquinolinyl-chalcone amides” (Bioorg Med Chem, 2014).

Experiments:
[1] = Selectivity index, ratio of IC50 for human WI38 cells to IC50 for Plasmodium falciparum 3D7; type: toxicity, cell-based, WI-38; details: read-out: Ratio IC50
Procedure, shortened: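 Selectivity index calculated as IC50 on WI-38 fibroblasts (48 h SRB) divided by IC50 on P. falciparum 3D7 (pLDH assay).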

[2] = tested on: Plasmodium falciparum; experiment: Ratio of chloroquine IC50 to compound IC50 for Plasmodium falciparum W2 after 48 hrs by LDH colorimetric assay; type: functional
[3] = tested on: Plasmodium falciparum; experiment: Antimalarial activity against Plasmodium falciparum W2 after 48 hrs by LDH colorimetric assay; type: functional, organism-based; details: W2, 48 h
Procedure, shortened: (§1)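 Parasite survival after drug exposure read by pLDH colorimetric enzyme assay; APAD co-factor, formazan absorbance at 620 nm. Samples prepared in parasite culture medium in 96-well plates. Survival per well relative to drug-free control wells. IC50 from fitted sigmoidal dose-response curves.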

[4] = tested on: Plasmodium falciparum; experiment: Antimalarial activity against Plasmodium falciparum 3D7 after 48 hrs by LDH colorimetric assay; type: functional, organism-based; details: 3D7, 48 h; procedure, shortened: as §1
[5] = tested on: Plasmodium falciparum; experiment: Resistance index, ratio of IC50 for Plasmodium falciparum W2 to IC50 for Plasmodium falciparum 3D7; type: functional
Procedure, shortened: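 P. falciparum 3D7 and W2 cultures were exposed to test samples prepared in parasite culture medium. Survival was read by a pLDH colorimetric assay using APAD as cofactor, with formazan absorbance at 620 nm and percentage survival set against drug-free wells. IC50 for each strain came from fitted sigmoidal dose-response curves, and the ratio is IC50 W2 / IC50 3D7.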

[6] = Cytotoxicity against human WI38 cells after 48 hrs by SRB assay; type: cell-based; details: WI-38, 48 h
Procedure, shortened: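 WI-38 normal human fetal lung fibroblasts, passages 21–50, seeded at 10 000 cells/well and incubated 24 h. Compounds dissolved in DMSO, diluted in medium to five concentrations, then exposed 48 h. Untreated cells as control, medium-only blank, parthenolide as standard. Cells TCA-fixed and stained with sulforhodamine B (NCI protocol). IC50 by non-linear regression.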

Cc1ccc(C(=O)/C=C/c2ccc(C(=O)NCCCCCCNc3ccnc4cc(Cl)ccc34)cc2)o1
selectivity ratio [1]: 435
Ratio IC50 [2]: 2
IC50 [3]: 0.07 µM
IC50 [4]: 0.05 µM
Ratio IC50 [5]: 1.5
IC50 [6]: 19.5 µM

Cc1ccc(C(=O)/C=C/c2ccc(C(N)=O)cc2)o1
IC50 [4]: 10 µM

Cc1ccc(C(=O)/C=C/c2ccc(C(=O)N3CCN(c4ccnc5cc(Cl)ccc45)CC3)cc2)o1
selectivity ratio [1]: 32
IC50 [3]: 1.26 µM
IC50 [4]: 0.54 µM
Ratio IC50 [5]: 2.3
IC50 [6]: 17.3 µM

Cc1ccc(C(=O)/C=C/c2ccc(C(=O)N(C)CCCNc3ccnc4cc(Cl)ccc34)cc2)o1
selectivity ratio [1]: 50
IC50 [3]: 0.46 µM
IC50 [4]: 0.37 µM
Ratio IC50 [5]: 1.2
IC50 [6]: 18.6 µM

Cc1ccc(C(=O)/C=C/c2ccc(C(=O)NCCOCCOCCNc3ccnc4cc(Cl)ccc34)cc2)o1
selectivity ratio [1]: 40
IC50 [3]: 0.27 µM
IC50 [4]: 0.26 µM
Ratio IC50 [5]: 1.1
IC50 [6]: 10.2 µM

Cc1ccc(C(=O)/C=C/c2ccc(C(=O)NC(C)CNc3ccnc4cc(Cl)ccc34)cc2)o1 (centres undefined)
selectivity ratio [1]: 126
IC50 [3]: 0.11 µM
IC50 [4]: 0.08 µM
Ratio IC50 [5]: 1.4
IC50 [6]: 10 µM

Cc1ccc(C(=O)/C=C/c2ccc(C(=O)NCCCCNc3ccnc4cc(Cl)ccc34)cc2)o1
selectivity ratio [1]: 819
IC50 [3]: 0.1 µM
IC50 [4]: 0.05 µM
Ratio IC50 [5]: 2.1
IC50 [6]: 39 µM

Cc1ccc(C(=O)/C=C/c2ccc(C(=O)NCCCN(C)CCCNc3ccnc4cc(Cl)ccc34)cc2)o1
selectivity ratio [1]: 58
IC50 [3]: 0.22 µM
IC50 [4]: 0.09 µM
Ratio IC50 [5]: 2.4
IC50 [6]: 5.3 µM

Cc1ccc(C(=O)/C=C/c2ccc(C(=O)N3CCOCC3)cc2)o1
IC50 [4]: > 30 µM

CCCCNC(=O)c1ccc(/C=C/C(=O)c2ccc(C)o2)cc1
IC50 [4]: 10 µM

C=C1C(=O)O[C@@H]2C3O[C@]3(C)CC/C=C(\C)CC[C@@H]12 (some centres undefined)
IC50 [6]: 16.4 µM

Cc1ccc(C(=O)/C=C/c2ccc(C(=O)O)cc2)o1
IC50 [3]: 14.2 µM
IC50 [4]: 18.4 µM
Ratio IC50 [5]: 0.8
IC50 [6]: > 100 µM

Cc1ccc(C(=O)/C=C/c2ccc(C(=O)NCCCNc3ccnc4cc(Cl)ccc34)cc2)o1
selectivity ratio [1]: 1120
IC50 [3]: 0.23 µM
IC50 [4]: 0.07 µM
Ratio IC50 [5]: 3.4
IC50 [6]: 74.5 µM

Cc1ccc(C(=O)/C=C/c2ccc(C(=O)NCCNc3ccnc4cc(Cl)ccc34)cc2)o1
selectivity ratio [1]: 446
IC50 [3]: 1.78 µM
IC50 [4]: 0.11 µM
Ratio IC50 [5]: 16.7
IC50 [6]: 47.3 µM
